Test results as given in ChEMBL document CHEMBL1811799, “Jatrophane diterpenes from Euphorbia esula as antiproliferative agents and potent chemosensitizers to overcome multidrug resistance” (J Nat Prod, 2011).

What was measured:
MCF7 [1] = experiment: Antiproliferative activity against human MCF7 cells assessed as growth inhibition at 30 ug/mL after 72 hrs by MTT assay; type: functional; conditions: MCF7, 72 h, read-out: GI
Procedure, shortened: (§1)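 MTT assay on human HeLa, Ishikawa and MCF7 cells seeded at 5000/well and left to attach overnight. Medium was then replaced with medium containing test substances (DMSO stocks, final DMSO up to 0.3%). After 72 h, MTT was added for 4 h, formazan was dissolved in DMSO and absorbance read at 545 nm. Untreated cells served as negative control and cisplatin as positive control. Two plates were run, each with at least five parallel wells.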

MCF7 [2] = experiment: Antiproliferative activity against human MCF7 cells assessed as growth inhibition at 10 ug/mL after 72 hrs by MTT assay; type: functional; conditions: MCF7, 72 h, read-out: GI; procedure, shortened: as §1
[3] = target: T1, ATP-dependent translocase ABCB1 (Homo sapiens, UniProt P08183); experiment: Inhibition of MDR1-mediated rhodamine 123 uptake expressed in mouse L5178Y cells transfected with pHa MDR1/A assessed as fluorescence activity ratio at 4 ug/mL by flow cytometry relative to untreated control; type: cell-based
T1 sequence (P08183 whole entry): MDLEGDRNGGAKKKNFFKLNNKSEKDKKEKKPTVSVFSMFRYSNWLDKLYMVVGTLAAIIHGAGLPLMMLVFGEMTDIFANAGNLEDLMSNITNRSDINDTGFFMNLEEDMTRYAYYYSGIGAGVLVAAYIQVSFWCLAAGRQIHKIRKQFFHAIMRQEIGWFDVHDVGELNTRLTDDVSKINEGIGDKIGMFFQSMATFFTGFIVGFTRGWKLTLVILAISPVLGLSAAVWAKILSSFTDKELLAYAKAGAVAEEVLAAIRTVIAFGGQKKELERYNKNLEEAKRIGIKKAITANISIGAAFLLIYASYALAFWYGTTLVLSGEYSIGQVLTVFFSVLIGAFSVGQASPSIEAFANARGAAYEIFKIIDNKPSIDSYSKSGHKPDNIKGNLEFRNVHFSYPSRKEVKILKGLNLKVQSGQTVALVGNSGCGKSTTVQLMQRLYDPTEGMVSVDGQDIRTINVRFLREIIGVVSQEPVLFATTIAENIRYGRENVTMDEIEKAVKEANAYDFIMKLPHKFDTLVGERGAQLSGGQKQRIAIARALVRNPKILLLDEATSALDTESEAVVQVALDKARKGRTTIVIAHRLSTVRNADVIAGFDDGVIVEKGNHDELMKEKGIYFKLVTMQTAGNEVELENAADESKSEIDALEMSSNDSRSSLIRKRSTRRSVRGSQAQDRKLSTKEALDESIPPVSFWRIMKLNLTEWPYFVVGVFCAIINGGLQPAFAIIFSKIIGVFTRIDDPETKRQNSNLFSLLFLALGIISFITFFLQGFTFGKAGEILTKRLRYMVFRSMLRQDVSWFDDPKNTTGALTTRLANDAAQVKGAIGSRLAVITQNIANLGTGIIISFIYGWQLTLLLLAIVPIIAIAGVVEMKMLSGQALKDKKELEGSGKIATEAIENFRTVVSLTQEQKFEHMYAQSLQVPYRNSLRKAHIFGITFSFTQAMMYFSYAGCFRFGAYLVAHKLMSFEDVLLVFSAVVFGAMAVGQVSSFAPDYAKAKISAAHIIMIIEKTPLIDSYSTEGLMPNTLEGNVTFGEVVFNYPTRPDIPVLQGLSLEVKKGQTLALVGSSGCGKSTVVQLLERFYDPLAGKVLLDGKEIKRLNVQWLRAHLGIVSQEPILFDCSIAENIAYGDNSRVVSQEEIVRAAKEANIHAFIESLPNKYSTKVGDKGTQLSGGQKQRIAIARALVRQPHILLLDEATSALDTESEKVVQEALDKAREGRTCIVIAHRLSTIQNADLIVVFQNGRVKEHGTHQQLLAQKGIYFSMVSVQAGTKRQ
Procedure, shortened: (§2)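 Mouse L5178 lymphoma cells transfected with pHa MDR1/A retrovirus were kept under 60 ng/mL colchicine, alongside L5178Y parent cells, in McCoy's 5A medium with 10% horse serum. Cells at 2×10^6/mL in serum-free medium were preincubated with compound (4.0 or 40.0 μg/mL, in DMSO) for 10 min at room temperature. Rhodamine 123 was then added (5.2 μM final) for 20 min at 37 °C, and cells were washed and measured by flow cytometry. R compares treated versus untreated MDR cells relative to parental cells. Verapamil served as positive control.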

Ishikawa [4] = experiment: Antiproliferative activity against human Ishikawa cells assessed as growth inhibition at 30 ug/mL after 72 hrs by MTT assay; type: functional; conditions: read-out: GI; procedure, shortened: as §1
HeLa [5] = experiment: Antiproliferative activity against human HeLa cells assessed as growth inhibition at 30 ug/mL after 72 hrs by MTT assay; type: functional; conditions: read-out: GI; procedure, shortened: as §1
Ishikawa [6] = experiment: Antiproliferative activity against human Ishikawa cells assessed as growth inhibition at 10 ug/mL after 72 hrs by MTT assay; type: functional; conditions: read-out: GI; procedure, shortened: as §1
HeLa [7] = experiment: Antiproliferative activity against human HeLa cells assessed as growth inhibition at 10 ug/mL after 72 hrs by MTT assay; type: functional; conditions: read-out: GI; procedure, shortened: as §1
[8] = target: T1, ATP-dependent translocase ABCB1; experiment: Inhibition of MDR1-mediated rhodamine 123 uptake expressed in mouse L5178Y cells transfected with pHa MDR1/A assessed as fluorescence activity ratio at 40 ug/mL by flow cytometry relative to untreated control; type: cell-based; procedure, shortened: as §2

Row | Ratio [3] | Ratio [8] | Compound | inhibition of growth at 30 µg/mL (MCF7 [1]) | inhibition of growth at 10 µg/mL (MCF7 [2]) | inhibition of growth at 30 µg/mL (Ishikawa [4]) | inhibition of growth at 30 µg/mL (HeLa [5]) | inhibition of growth at 10 µg/mL (Ishikawa [6]) | inhibition of growth at 10 µg/mL (HeLa [7])
1 | 1.7 | 2.3 | C=C1[C@H](OC(C)=O)C[C@@H](OC(=O)c2cccnc2)C(C)(C)/C=C/[C@@H](C)C(=O)[C@@]2(OC(C)=O)C[C@@](C)(OC(C)=O)[C@H](OC(C)=O)[C@@H]2[C@H]1OC(C)=O | 36.3% | 20.3% | 13.9% | 17.9% | 8.1% | 13.9%
2 | 3.9 | 19.9 | C=C1[C@H](OC(C)=O)CC(=O)C(C)(C)/C=C/[C@@H](C)C(=O)[C@@]2(OC(C)=O)C[C@@](C)(OC(=O)c3ccccc3)[C@H](OC(C)=O)[C@@H]2[C@H]1OC(C)=O [ESULATIN I] | 60.1% | 12.7% | 29.4% | 23.8% | 8% | 15.4%
3 | 5.5 | 14.8 | C=C1[C@H](OC(=O)C(C)C)[C@@H](OC(C)=O)[C@@H](OC(C)=O)C(C)(C)/C=C/[C@@H](C)C(=O)[C@@]2(OC(C)=O)C[C@@](C)(OC(C)=O)[C@H](OC(C)=O)[C@@H]2[C@H]1OC(C)=O | 23.3% | 8.7% | 17.1% | 10.9% | 21.4% | 2.9%
4 | – | – | C=C1/C=C\C(=O)C(C)(C)/C=C/[C@@H](C)C(=O)[C@@]2(OC(C)=O)C[C@@](C)(OC(C)=O)[C@H](OC(C)=O)[C@@H]2[C@H]1OC(C)=O [ESULATIN E] | 61.4% | 30.4% | 54.1% | 58.1% | 35.6% | 19.5%
5 | 16.6 | 119.9 | C=C1[C@H](OC(=O)C(C)C)C[C@@H](OC(=O)c2cccnc2)C(C)(C)/C=C/[C@@H](C)C(=O)[C@@]2(OC(C)=O)C[C@H](C)[C@H](OC(C)=O)[C@@H]2[C@H]1OC(C)=O | 14.4% | 18.5% | 16.4% | 4.5% | 5.9% | 18.3%
6 | 2.6 | 7.8 | C=C1[C@H](OC(C)=O)CC(=O)C(C)(C)/C=C/[C@@H](C)C(=O)[C@@]2(OC(C)=O)C[C@@](C)(OC(C)=O)[C@H](OC(C)=O)[C@@H]2[C@H]1OC(C)=O [ESULATIN B] | 43.3% | 29.9% | 35% | 36.3% | 11.6% | 17.3%
7 | 7.2 | 19.8 | C=C1[C@H](OC(C)=O)C[C@@H](OC(=O)c2cccnc2)C(C)(C)/C=C/[C@@H](C)C(=O)[C@@]2(OC(C)=O)C[C@@](C)(OC(=O)c3cccnc3)[C@H](OC(C)=O)[C@@H]2[C@H]1OC(C)=O [ESULATIN K] | 21.3% | 1.3% | 0.1% | 0.6% | 7.5% | 0.5%
8 | 4.6 | 15.2 | C=C1[C@H](OC(C)=O)C[C@@H](OC(C)=O)C(C)(C)/C=C/[C@@H](C)C(=O)[C@@]2(OC(C)=O)C[C@@](C)(OC(C)=O)[C@H](OC(C)=O)[C@@H]2[C@H]1OC(C)=O [ESULATIN D] | 13.5% | 9.5% | 29.9% | 26.7% | 29.4% | 11.4%
9 | 23.8 | 36.4 | C=C1[C@H](OC(=O)C(C)C)C[C@@H](OC(=O)c2cccnc2)C(C)(C)/C=C/[C@@H](C)C(=O)[C@@]2(OC(C)=O)C[C@@](C)(OC(C)=O)[C@H](OC(C)=O)[C@@H]2[C@H]1OC(C)=O | 16.7% | 3.6% | 26.6% | 1.1% | 17.5% | 6.4%
10 | 5.9 | 17.5 | CC(=O)O[C@H]1[C@H]2OC(=O)CC[C@](O)([C@@H]1OC(=O)C(C)C)[C@H](OC(C)=O)[C@H]1[C@@H](OC(C)=O)[C@](C)(OC(C)=O)C[C@]1(OC(C)=O)C(=O)[C@H](C)[C@H]1O[C@@H]1C2(C)C | 29.2% | 24.8% | 33% | 20.8% | 31.5% | 5.3%
11 | 1.9 | 12.3 | C=C1[C@H](OC(C)=O)C[C@@H](OC(=O)c2cccnc2)[C@](C)(OC(C)=O)C/C=C/[C@@H](C)C(=O)[C@@]2(OC(C)=O)C[C@@](C)(OC(=O)c3cccnc3)[C@H](OC(C)=O)[C@@H]2[C@H]1OC(C)=O [EUPHOSALICIN] | 20% | 6.3% | 7.6% | 18.1% | 0.9% | 14.5%
12 | 24.9 | 52.5 | C=C1[C@H](OC(=O)C(C)C)CC(=O)C(C)(C)/C=C/[C@@H](C)C(=O)[C@@]2(OC(C)=O)C[C@H](C)[C@H](OC(C)=O)[C@@H]2[C@H]1OC(C)=O | 81.4% | 46.8% | 98.4% | 64.5% | 18.4% | 19.1%
13 | 1.4 | 1 | C=C1[C@H](OC(=O)C(C)C)[C@@H](OC(C)=O)[C@@H](OC(C)=O)C(C)(C)[C@@H]2O[C@](O)([C@H](C)[C@@H]2OC(C)=O)[C@@]2(OC(C)=O)C[C@@](C)(OC(C)=O)[C@H](OC(C)=O)[C@@H]2[C@H]1OC(C)=O | 11.4% | 9.8% | 17.7% | 17.8% | 12% | 10.6%
